Bioassay records: PubChem, several laboratories
Most compounds without a hit are left out; they make up all but 3.4% or so of the library.
m5-HT2A agonist – agonists of mouse serotonin 5-HT2A receptor (HTR2A); P35363; CHO-K1 mHTR2A beta-arrestin complementation, luminescence; percent of 30 µM serotonin response; AID 624169; activation, % at 7.6 µM; 0.66% of 360,000 active;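 active = activation above a run cutoff, the mean activation of all tested compounds plus 3 SD, cut at about 14% in these data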;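 note: 0% = plate median of compound wells and 100% = 30 µM serotonin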
ANO1 activ – mouse TMEM16A channel activation, primary screen; Q8BHY3; HEK293 TMEM16A/YFP-H148Q/I152L, iodide quench fluorescence; stronger effect = lower value; B-score at 10 µM; 0.3% of 340,000 active; AID 623877;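 active = fluorescence-ratio B-score plate-corrected deviation score at least 3 library SD below zero, with starting fluorescence score within 5 deviations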;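 note: channel opened by trigger with iodide after compound preincubation; score built on the fluorescence ratio of max minus min over baseline; more negative score means more quench and so TMEM16A activation or potentiation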
MC4R barr agon – human MC4R agonism via beta-arrestin | activation, % at 8.9 µM | P32245 | AID 540308 | U2OS MC4R beta-arrestin complementation, luminescence; percent of melanotan II response, DMSO zero | 0.98% of 360,000 active;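 active = activation above a per-plate cutoff, the mean activation of sample wells on that plate plus 3 SD, cut at about 8% in these data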
Target sequence (P32245 whole entry, looked up): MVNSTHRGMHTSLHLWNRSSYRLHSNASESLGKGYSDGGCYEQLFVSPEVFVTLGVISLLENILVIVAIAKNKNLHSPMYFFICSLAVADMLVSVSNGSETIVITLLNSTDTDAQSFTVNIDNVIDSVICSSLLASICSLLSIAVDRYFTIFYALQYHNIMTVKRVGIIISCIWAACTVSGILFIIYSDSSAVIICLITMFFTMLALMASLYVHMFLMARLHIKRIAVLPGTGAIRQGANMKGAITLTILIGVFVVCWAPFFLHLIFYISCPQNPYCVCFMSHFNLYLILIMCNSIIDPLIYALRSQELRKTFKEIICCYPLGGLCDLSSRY
MIN6 prolif – inducers of beta-cell replication in MIN6 cells. MIN6 cells proliferation, ATPlite luminescence, 48 h; cells starved in 0.2% serum; 100% = growth in 10% serum. proliferation, % at 10 µM. 0.29% of 330,000 active;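 active = compounds whose signal lies at least 3.5 SD above the mean of all wells on their plate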;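 note: 0% = DMSO-treated cells in low-serum medium and 100% = 10% serum control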
MC4R antagonist – blocks human MC4R cAMP signaling. inhibition, % at 6.5 µM. P32245. MC4R-expressing cells, MTII-stimulated cAMP, LANCE TR-FRET. 0.48% of 360,000 active;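 active = inhibition above its plate's cutoff, the mean of tested wells on that plate plus 3 SD, cut at about 29% in these data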;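 note: 0% = Melanotan II alone and 100% = Melanotan II plus saturating MCL0020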
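System: U2OS-MC4R stable cell line; Technique: Eu-cAMP/anti-cAMP TR-FRET, emission 671 nm; Repeats: single well per compound; Also added: Melanotan II; Dosing: one concentration, 6.5 µM nominal; Schedule: 30-min compound, 1-h challenge, 1-h detection, room temperature.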
ANO1 block – mouse TMEM16A channel inhibition, primary screen; HEK293 TMEM16A/YFP iodide influx fluorescence, ionomycin; normalized B-score (activity score, 25-100; higher = stronger inhibition) at 10 µM; 1.2% of 310,000 active; AID 588511;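 active = ratio plate-corrected score three or more library SD toward inhibition, starting fluorescence score within five deviations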;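 note: score derived from kinetic fluorescence span divided by baseline fluorescence per well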
cAMP nonselect – nonselective cAMP signaling inhibitor, MC4R antagonist counter-screen; parental U2OS, forskolin cAMP, LANCE TR-FRET; shares compounds with MC4R antagonist; AID 602193; inhibition, % at 6.5 µM; 26% of 1,600 active;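 active = mean inhibition over triplicates above the low-control well mean plus 3 SD, set per campaign, cut at about 13% in these data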;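 note: signal is single emission at 671 nm which falls as cellular cAMP rises; 0% = forskolin-stimulated wells and 100% = buffer without forskolin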
MC4R cAMP antag – human MC4R cAMP antagonism confirmation | inhibition, % at 6.5 µM | 27% of 1,600 active | MC4R-expressing cells, MTII-stimulated cAMP, TR-FRET | shares compounds with MC4R antagonist; in the data active = inhibition above about 29%;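 note: 0% = agonist stimulated wells alone and 100% = agonist stimulated wells plus saturating reference antagonist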
* = called active by the depositor.

Results for C=C(C)Cn1c2ccc(NC(=S)NCc3ccccc3F)cc2c(=O)n1C ?
m5-HT2A agonist: -5; MC4R barr agon: 0; MC4R antagonist: 3

What do the screens show for `CCOC(=O)c1cnc(-n2nc(C)cc2C)nc1NCCO`?
m5-HT2A agonist: -1; ANO1 activ: inactive; MC4R barr agon: 1; MIN6 prolif: 4; MC4R antagonist: 7; ANO1 block: inactive

What do the screens show for `O=C(Nc1cc(C(F)(F)F)ccc1N1CCOCC1)c1c(F)c(F)c(F)c(F)c1F`?
m5-HT2A agonist: 8; ANO1 activ: inactive; MC4R barr agon: -1; MIN6 prolif: -5; MC4R antagonist: 30*; ANO1 block: inactive; cAMP nonselect: 16*; MC4R cAMP antag: 46*

How did CC(NC(=O)CN1C(=O)NC2(CCc3ccccc32)C1=O)c1ccc2c(c1)OCCO2 (centres undefined) do in these assays?
m5-HT2A agonist: -1; ANO1 activ: inactive; MC4R barr agon: -2; MIN6 prolif: -1; MC4R antagonist: -3

What do the screens show for `CC/C(C)=N\NC(=O)CNC(=O)c1ccc(Cl)cc1Cl`?
m5-HT2A agonist: -2; ANO1 activ: inactive; MC4R barr agon: 0; MIN6 prolif: -1; MC4R antagonist: 31*; ANO1 block: inactive; cAMP nonselect: 2; MC4R cAMP antag: 2

What do the screens show for `C=CCn1c(-c2ccccc2)nc2nc3ccccc3nc21`?
m5-HT2A agonist: 1; ANO1 activ: inactive; MC4R barr agon: -2; MIN6 prolif: 1; MC4R antagonist: -3; ANO1 block: inactive

How did Cc1onc(-c2ccccc2Cl)c1C(=O)N1C=CC(C(F)(F)F)=NCC1 do in these assays?
m5-HT2A agonist: -2; ANO1 activ: inactive; MC4R barr agon: 0; MIN6 prolif: 1; MC4R antagonist: 0; ANO1 block: inactive

What do the screens show for `O=C(N[C@H]1C/C=C\C[C@H](CC(=O)N(CCO)Cc2ccccc2)C(=O)NC[C@H](c2ccccc2)OC1=O)OCC1c2ccccc2-c2ccccc21`?
m5-HT2A agonist: -7; ANO1 activ: inactive; MC4R barr agon: 0; MIN6 prolif: -5; MC4R antagonist: 32*; cAMP nonselect: 4; MC4R cAMP antag: -6

What do the screens show for `COc1cc(C2CC(=O)Oc3c2c(=O)n(C)c2ccccc32)cc(OC)c1OC` (centres undefined)?
m5-HT2A agonist: -5; ANO1 activ: inactive; MC4R barr agon: -2; MIN6 prolif: -3; MC4R antagonist: 38*; ANO1 block: inactive; cAMP nonselect: 0; MC4R cAMP antag: 4

What do the screens show for `C#CCOCCOCCOCCNc1nc(N2CCN(C(=O)[C@H](CCCN=C(N)N)n3cc(C(N)[C@@H](C)CC)nn3)CC2)nc(N2CCN(C(=O)[C@H](CCC(=O)O)n3cc([C@@H](N)CO)nn3)CC2)n1` (some centres undefined)?
m5-HT2A agonist: 0; MC4R barr agon: -1; MIN6 prolif: 2; MC4R antagonist: 6

Results for COc1ccccc1-n1cc([C@@H]2C[C@H]3CN(c4ccccc4)C(=O)[C@]34CCCN24)cn1 ?
m5-HT2A agonist: -4; ANO1 activ: inactive; MC4R barr agon: -2; MIN6 prolif: -6; MC4R antagonist: 35*; ANO1 block: inactive; cAMP nonselect: 0; MC4R cAMP antag: -8

What do the screens show for `Cc1ccccc1C(=O)N1CCC(C(=O)NC(C)c2ccc(-n3ccnc3)cc2)CC1` (centres undefined)?
m5-HT2A agonist: 0; ANO1 activ: inactive; MC4R barr agon: -3; MIN6 prolif: -2; MC4R antagonist: 11; ANO1 block: inactive

What do the screens show for `NS(=O)(=O)c1ccc(NS(=O)(=O)c2ccc3c(c2)OCCO3)cc1`?
m5-HT2A agonist: 13; ANO1 activ: inactive; MC4R barr agon: -1; MIN6 prolif: 0; MC4R antagonist: 30*; ANO1 block: inactive; cAMP nonselect: -5; MC4R cAMP antag: -10

Results for CCOC(=O)Cn1nnnc1CN(Cc1cccs1)Cc1cc2cc(C)ccc2[nH]c1=O ?
m5-HT2A agonist: 5; ANO1 activ: inactive; MC4R barr agon: 2; MIN6 prolif: -3; MC4R antagonist: 31*; ANO1 block: inactive; cAMP nonselect: 9; MC4R cAMP antag: 10

What do the screens show for `C[C@@H]1CN([C@@H](C)CO)C(=O)CCCn2nncc2CO[C@H]1CN(C)Cc1cccnc1`?
m5-HT2A agonist: -2; MC4R barr agon: 1; MC4R antagonist: 29*; cAMP nonselect: -4; MC4R cAMP antag: -19

Results for O=C(Nc1ccc(Cl)cc1)Nc1nnc(-c2ccncc2)s1 ?
m5-HT2A agonist: -2; ANO1 activ: inactive; MC4R barr agon: -1; MC4R antagonist: 1; ANO1 block: inactive

How did CC(C)N(C)Cc1cn(C)nc1-c1ccc(Oc2ccccc2)cc1 do in these assays?
m5-HT2A agonist: -3; ANO1 activ: inactive; MC4R barr agon: 0; MIN6 prolif: -4; MC4R antagonist: -1; ANO1 block: inactive

Results for CC1CCCC(NC(=O)COC(=O)COc2ccc(C#N)cc2)C1C (centres undefined) ?
m5-HT2A agonist: 3; ANO1 activ: inactive; MC4R barr agon: 1; MIN6 prolif: -3; MC4R antagonist: 36*; cAMP nonselect: 10; MC4R cAMP antag: 14

How did COc1ccc(C(=O)Nc2ccccc2-c2nnn(CC(N)=O)n2)cc1 do in these assays?
m5-HT2A agonist: 2; ANO1 activ: inactive; MC4R barr agon: 1; MC4R antagonist: 4

How did COc1ccc(OC)c(Cc2nnc(CCC(=O)N3CCCCC3c3nccs3)o2)c1 (centres undefined) do in these assays?
m5-HT2A agonist: -3; ANO1 activ: inactive; MC4R barr agon: 1; MIN6 prolif: 0; MC4R antagonist: 30*; ANO1 block: inactive; cAMP nonselect: -5; MC4R cAMP antag: -21

How did Cc1ccc(S(=O)(=O)NC2=NCN(CC(=O)O)CN2)cc1 do in these assays?
m5-HT2A agonist: -4; ANO1 activ: inactive; MC4R barr agon: 0; MIN6 prolif: 0; MC4R antagonist: 6; ANO1 block: inactive

What do the screens show for `CC(=O)Nc1ccc(S(=O)(=O)O)c(OC(C)=O)c1`?
m5-HT2A agonist: 2; ANO1 activ: inactive; MC4R barr agon: -2; MC4R antagonist: 6

How did CC1Cc2ccccc2N1C(=O)CO/N=C/c1ccccc1OC(F)F (centres undefined) do in these assays?
m5-HT2A agonist: 2; ANO1 activ: inactive; MC4R barr agon: 0; MIN6 prolif: 0; MC4R antagonist: 19; ANO1 block: inactive

Results for N#Cc1cccc(C(c2nnnn2CCc2ccccc2)N2CCN(C3CCCCC3)CC2)c1 (centres undefined) ?
m5-HT2A agonist: -4; ANO1 activ: inactive; MC4R barr agon: 2; MIN6 prolif: 1; MC4R antagonist: 29*; ANO1 block: inactive; cAMP nonselect: 3; MC4R cAMP antag: 3
